# Experimental data: ChEMBL document CHEMBL1157863, “Synthesis and antiviral activity of new acrylamide derivatives containing 1,2,3-thiadiazole as inhibitors of hepatitis B virus replication” (Eur J Med Chem, 2010); call rule not given here
# Key:
# [1] = Cytotoxicity against human HepG2(2.2.15) cells after 9 days by neutral red dye uptake assay; settings: read-out: TC50
# Hepatitis B virus [2] = test: Antiviral activity against HBV infected in HepG2(2.2.15) cells assessed as inhibition of viral DNA replication after 8 days by dot blot hybridization
# Hepatitis B virus [3] = test: Antiviral activity against HBV infected in HepG2(2.2.15) cells assessed as inhibition of viral surface antigen secretion after 8 days by radio immunoassay; type: functional, organism-based
# Outline: (§1)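 Confluent 2.2.15 cultures were dosed at several concentrations in RPMI 1640 with 2% FBS, with fresh medium and compound each day for 8 days and untreated cell controls. HBsAg and HBeAg secreted into the supernatant were quantified by radioimmunoassay kits.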
# [4] = Selectivity index, ratio of TC50 for human HepG2(2.2.15) cells to IC50 for Hepatitis B virus DNA replication; type: toxicity
# Hepatitis B virus [5] = test: Antiviral activity against HBV infected in HepG2(2.2.15) cells assessed as inhibition of viral early antigen secretion after 8 days by radio immunoassay; type: functional, organism-based; settings: HepG2 2.2.15, 192 h
# Outline: as §1
# [6] = Selectivity index, ratio of TC50 for human HepG2(2.2.15) cells to IC50 for Hepatitis B virus early antigen secretion; type: toxicity
# [7] = Hepatitis B virus, HepG2 2.2.15, 192 h, read-out: IC50
Structure (SMILES),CC50 at 216 h [1] [µg/mL],IC50 (Hepatitis B virus [2]; hepg2 2.2.15),IC50 (Hepatitis B virus [3]),IC50 (Hepatitis B virus [2]; [7]) [µg/mL],selectivity ratio [4],IC50 (Hepatitis B virus [5]) [µg/mL],selectivity ratio [6]
Cc1nnsc1C(=O)N/C(C(=O)N1CCCCC1)=C(\Br)c1ccccc1,111,Not Active,Not Active,,,,
Cc1nnsc1C(=O)N/C(C(=O)N1CCCCC1)=C(\Br)c1ccccc1Cl,86.2,,Not Active,10.4,8.29,,
Nc1ccn([C@@H]2CS[C@H](CO)O2)c(=O)n1 [LAMIVUDINE],962,,Not Active,14.8,65,,
Cc1nnsc1/C(Br)=C(/NC(=O)c1ccccc1)C(=O)N1CCCCC1,192,,Not Active,9,21.4,,
Cc1nnsc1C(=O)N/C(C(=O)N1CCOCC1)=C(\Br)c1snnc1C,47.7,Not Active,Not Active,,,,
Cc1nnsc1C(=O)N/C(C(=O)N1CCCCC1)=C(\Br)c1ccc(Cl)cc1,17.8,,Not Active,3.59,4.96,,
Cc1nnsc1/C=C(/NC(=O)c1ccccc1)C(=O)N1CCCCC1,231,Not Active,Not Active,,,,
Cc1nnsc1/C(Cl)=C(/NC(=O)c1ccccc1)C(=O)N1CCOCC1,577,Not Active,Not Active,,,,
Cc1nnsc1/C(Br)=C(/NC(=O)c1ccccc1)C(=O)N1CCOCC1,333,,Not Active,30.5,10.9,,
Cc1nnsc1C(=O)N/C(C(=O)N1CCCCC1)=C(\Cl)c1ccccc1,64.2,Not Active,Not Active,,,12.3,5.23
CCN(CC)C(=O)/C(NC(=O)c1ccccc1)=C(/Br)c1snnc1C,86.2,Not Active,Not Active,,,,
